A selection: hits, their analogues and other compounds. The true share with any hit is near 2.5%.
TCR CD3 inh: blocks the human TCR-CD3 interaction | actives 0.37% (n = 360,000) | AID 651800 | TAMRA-labeled TCR probe fluorescence, biochemical | inhibition, % at 9.4 µM;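 note: recombinant mutant TCR 2C K166C tagged with TAMRA read by polarization; 0% = receptor in buffer alone and 100% = receptor with positive control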
PRMT1 inh: blocks human protein arginine methyltransferase 1; inhibition, % at 2.79 µM; Q99873; AID 652257; recombinant PRMT1, activity-based probe fluorescence polarization; actives 1.3% (n = 370,000);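 active = inhibition above about 21% made by adding two undisclosed values, limit read from the data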
ABHD4 inh: inhibits mouse alpha/beta hydrolase domain 4 | Q8VD66 | purified mABHD4, FP-Rh probe fluorescence polarization | inhibition, % at 8.92 µM | actives 0.54% (n = 370,000);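 active = inhibition exceeding the mean over every tested compound plus 3 SD, cut at about 30% in these data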;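 note: 0% = plate median of compound wells and 100% = S159A mutant with DMSO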
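Test system: mABHD4 protein; Read-out basis: % inhibition; Incubation: 45 min + 60 min at 25 °C; Repeats: single replicate; Technique: fluorescence polarization with parallel and perpendicular emission, 525/598 nm; Compound: 8.92 µM, single dose; Benchmarks: full inhibition S159A mutant plus DMSO, zero as sample-well median.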
SIAE inh: inhibitors of human sialic acid acetylesterase SIAE; Q9HAT2; SIAE FP-Rh probe binding, fluorescence polarization; inhibition, % at 9.66 µM; actives 0.69% (n = 370,000); AID 1053197;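 active = inhibition above a cutoff: mean of compounds within the control limits plus 3 SD of those, cut at about 17% in these data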;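 note: 0% = plate median of compound wells and 100% = probe without SIAE protein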
HTRA1 inh: blocks human HTRA1 serine peptidase | Q92743 | recombinant HTRA1, FP-rhodamine activity-based probe, fluorescence polarization | inhibition, % at 5.96 µM | actives 0.5% (n = 340,000) | AID 504803; in the data active = inhibition above about 36%;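 note: 0% = enzyme with DMSO and 100% = wells lacking enzyme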
Target sequence (Q92743 whole entry, looked up): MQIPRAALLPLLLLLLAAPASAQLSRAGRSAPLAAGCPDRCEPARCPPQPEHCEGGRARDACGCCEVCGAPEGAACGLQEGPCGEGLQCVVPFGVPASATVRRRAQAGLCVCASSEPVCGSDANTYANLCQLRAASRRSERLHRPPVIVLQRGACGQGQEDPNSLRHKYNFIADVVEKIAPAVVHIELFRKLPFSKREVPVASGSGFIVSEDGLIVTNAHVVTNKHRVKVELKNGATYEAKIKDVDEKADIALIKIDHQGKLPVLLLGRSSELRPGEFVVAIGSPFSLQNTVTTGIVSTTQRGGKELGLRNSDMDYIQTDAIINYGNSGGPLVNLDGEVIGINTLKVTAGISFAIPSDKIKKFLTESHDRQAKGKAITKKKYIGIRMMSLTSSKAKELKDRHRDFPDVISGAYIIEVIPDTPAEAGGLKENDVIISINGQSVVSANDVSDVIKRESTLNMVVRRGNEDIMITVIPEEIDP
BSA probe FL: BSA probe counter-screen for TCR-CD3 inhibitors; TAMRA-labeled BSA probe fluorescence counterscreen; actives 10% (n = 1,200); inhibition, % at 9.4 µM; shares compounds with TCR CD3 inh; AID 652035; in the data active = inhibition above about 23%;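 note: 0% = buffer low control and 100% = reference high control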
TCR-CD3 conf: confirmation of human TCR-CD3 interaction inhibitors; shares compounds with TCR CD3 inh; TAMRA-labeled TCR probe fluorescence binding assay; inhibition, % at 9.4 µM; actives 48% (n = 1,200); AID 652036
PRMT1 confirm: confirmation of human PRMT1 inhibitors; shares compounds with PRMT1 inh; recombinant His-PRMT1, activity-based probe fluorescence polarization; inhibition, % at 2.79 µM; actives 42% (n = 3,300); AID 687036;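 active = mean inhibition across replicates above the hit cutoff derived for the earlier primary screen, cut at about 22% in these data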
Numbers without * were called inactive; · = no result shown. Cut-off read from the data, not from the text of the source, unless noted: active = inhibition above about 19%; inactive = the rest.

SMILES	TCR CD3 inh	PRMT1 inh	ABHD4 inh	SIAE inh	HTRA1 inh	BSA probe FL	TCR-CD3 conf	others
O=C1C[C@H](C(=O)Nc2ccc(Cl)cc2)[C@@H](c2ccccc2)O1	·	0.2	1.8	-0.4	·	·	·
CC(=O)N(C)C1(c2nnnn2CCOC(=O)Nc2ccc(Cl)cc2)CCCCC1	29.8*	-1.6	4.2	-1.7	4.4	0.9	1.7
Cc1cc(C(=O)OCCCN(C)C2CN(Cc3cn(Cc4ccccc4C(F)(F)F)nn3)S(=O)(=O)C2)no1 (stereo unspecified)	·	3.1	8.8	5.8	·	·	·
COc1ccc(C(=O)NNC(=O)COc2ccc(Cl)cc2)c(OC)c1	25.1*	-2.6	-0.8	10.2	17.5	-20.5	24.1*
N#CCC(=O)Nc1ccc(C(=O)OCC(=O)NC2CCCc3ccccc32)cc1 (stereo unspecified)	19.6*	-1.4	-41.3	-39.4	-43.7	6.4	2.3
Cc1ccc(NC(=O)CN(C)C(=O)c2cccc(-n3cccc3)c2)cc1	22.4*	-4.1	-0.4	-2.0	-18.1	-8.7	14.9
NC1=NC(=O)C(=Cc2ccccc2)S1	-0.3	4.0	6.9	1.0	3.4	·	·
Fc1cccc(CNC2CCC23CCC(c2ccccc2)CC3)c1 (stereo unspecified)	·	-8.7	3.1	-5.3	·	·	·
O=C(CN1C(=O)/C(=C/c2ccco2)SC1=S)NC1CCS(=O)(=O)C1 (stereo unspecified)	22.1*	44.3*	26.0	5.8	10.6	-7.3	1.4	PRMT1 confirm=24.1*
O=C1c2ccccc2C(c2nnnn2-c2ccc3c(c2)OCCO3)N1Cc1ccco1 (stereo unspecified)	25.2*	3.0	2.1	15.6	·	3.5	0.1
CCC/C(C)=N/NC(=O)c1ccccc1O	5.4	-1.3	5.1	0.7	8.4	·	·
Cc1c(Cl)cccc1NC(=S)NC1CCN(Cc2ccccc2)CC1	6.8	0.6	-3.9	-0.5	-5.8	·	·
c1ccc2cc(Cn3ccc4ccc(-c5ccc6cc[nH]c6c5)cc43)ccc2c1	·	7.5	25.0	7.1	·	·	·
CCOC(=O)c1c(-c2ccc(C)o2)csc1NC(=O)CSc1nncs1	0.8	4.1	-3.1	-4.2	-14.1	·	·
C[C@@H]1CCN(C2CC2)S(=O)(=O)c2ccc(N3CCC[C@H]3CO)cc2O1	·	1.1	2.5	0.5	·	·	·
O=C(NCCc1c[nH]c2ccccc12)[C@H](Cc1c[nH]c2ccccc12)NC1(C(=O)NC2CCCCC2)CCCCCCC1	·	-3.5	-1.0	-1.8	·	·	·
O=S(=O)(Nc1ccc(N=Nc2ccccc2)cc1)c1ccccc1	-1.3	-1.5	-33.0	8.4	-6.2	·	·
Cc1cc(/C=N/NC(N)=S)c(O)c(/C=N/NC(N)=S)c1	25.1*	74.7*	15.0	12.7	23.5	1.1	14.6	PRMT1 confirm=82.0*
CC1(C)CC2CC(C)(CN2S(=O)(=O)c2ccc(C(=O)Nc3cccc(S(=O)(=O)N4CCOCC4)c3)cc2)C1 (stereo unspecified)	35.0*	-1.5	-84.4	-92.2	-66.5	5.5	28.5*
C/C(=C\C(=O)c1ccc(Br)cc1)NNC(=O)c1ccc(O)cc1	34.6*	4.0	-18.6	0.7	31.4	-12.0	26.8*
CCCCn1c(N)c(N(CCC(C)C)C(=O)CSc2nc3ccccc3n2C)c(=O)[nH]c1=O	-6.0	26.7*	3.4	-4.0	-3.6	·	·	PRMT1 confirm=18.7
NC(=O)c1sc2nc(-c3ccco3)ccc2c1N	20.3*	50.8*	24.6	-0.1	8.5	-5.7	2.3	PRMT1 confirm=17.1
CCOc1ccc(CNc2ccc(S(N)(=O)=O)cc2)cc1	152.4*	2.3	-1.0	7.4	-4.7	-0.2	0.8
NC(=O)C1CCN(c2nc(-c3ccc4c(c3)CCO4)cs2)CC1	·	-3.4	-2.7	-15.3	·	·	·
COCCn1c(=NC(=O)c2cc(-c3cccs3)nc3ccccc23)sc2cc(S(N)(=O)=O)ccc21	28.6*	-1.8	-113.0	-118.1	-139.3	1.8	21.2*
SMILES	TCR CD3 inh	PRMT1 inh	ABHD4 inh	SIAE inh	HTRA1 inh	BSA probe FL	TCR-CD3 conf	others
O=C(Nc1nc2ncccn2c1-c1ccccc1)C1CC1	·	2.4	-0.6	0.1	·	·	·
COc1ccc2c(c1)CO[C@H]([C@H](O)COC(C)=O)[C@H]2/C=C/c1ccccc1	·	4.1	-1.5	12.8	·	·	·
O=C(COC(=O)c1cc(-c2cccs2)nn1-c1ccccc1)Nc1ccc(Cl)c([N+](=O)[O-])c1	44.8*	0.1	-19.4	-62.5	-38.8	-12.3	-5.4
c1coc(CSSCc2ccco2)c1	20.3*	49.1*	27.8	1.9	22.5	3.8	6.0
NC1=[N+](Cc2ccccc2)C(Cc2ccccc2)C2C(=C3CCCCC3n3c(=O)n(-c4ccccc4)c(=O)n32)N1 (stereo unspecified)	·	1.4	22.3	-0.9	·	·	·
O=C(N/N=C/C(Br)=C\c1ccccc1)c1ccco1	169.8*	0.6	-5.0	-1.6	·	-0.1	4.0
N#CCC(=O)Nc1ccc(C(=O)OCC(=O)Nc2cccc3ccccc23)cc1	-0.7	2.8	-11.5	-16.0	-10.8	·	·
CCOC(=O)C1CCN(S(=O)(=O)c2ccc(C)c(C(=O)NC3CCCCC3)c2)CC1	-2.6	-0.9	5.2	-5.9	5.7	·	·
Cc1ccc(S(=O)(=O)N2CCC(=O)N(C(CO)C(C)C)CC2)cc1 (stereo unspecified)	103.4*	2.1	-2.2	-4.5	6.1	-3.0	-2.9
O=C(O)c1ccccc1-c1ccc(C=c2sc3nc4cc(Br)cnc4n3c2=O)o1	27.4*	84.0*	28.5	6.0	·	-16.2	23.1*	PRMT1 confirm=25.1*
CN1CCN(C(c2ccc(C(F)(F)F)cc2)c2cc(Cl)c3cccnc3c2O)CC1 (stereo unspecified)	-1.5	-5.2	-7.4	6.7	·	·	·
Cc1cc(C)c2c(=O)n(CC(=O)Nc3cccc(F)c3)sc2n1	1.1	90.1*	8.7	5.8	-0.6	·	·	PRMT1 confirm=83.8*
Cc1cc(C)c2c(=O)n(CC(=O)Nc3ccc(Cl)cc3)sc2n1	-5.1	91.5*	11.1	9.5	1.7	·	·	PRMT1 confirm=83.6*
CC(C)Cn1c(-c2csc(C(C)C)c2)n[nH]c1=S	2.4	4.9	-7.9	4.8	·	·	·
COc1ccc(NC(=O)CN(C)C(=O)/C=C/c2cn(-c3ccccc3)nc2-c2ccc(C)cc2)cc1	31.9*	-3.5	-40.4	-72.5	-114.4	1.7	5.9
O=C(NCC(=O)N(CC1CCCO1)C(C(=O)NC1CCCCC1)c1ccccc1)c1cccs1 (stereo unspecified)	28.6*	4.1	-3.6	5.5	-6.5	4.0	2.3
O=C(COC(=O)c1ccccn1)Nc1ncc(C(F)(F)F)cc1Cl	-3.5	2.2	3.8	-5.2	5.8	·	·
O=c1nc2c(O)cccn2c2c1c(=O)[nH]c1ccccc12	53.9*	34.2*	-0.2	3.2	16.8	-10.7	13.3	PRMT1 confirm=34.4*
COC(=O)[C@@]1(Cc2ccc(OC)cc2)[C@H]2c3cc(C(=O)N4CCCC4)n(Cc4ccc(C)o4)c3C[C@H]2CN1C(=O)c1ccccc1	60.1*	39.3*	2.9	-2.0	·	0.0	-2.8	PRMT1 confirm=3.2

High-throughput results from PubChem.
